Measured values taken from ChEMBL document CHEMBL1129042, “Discovery of novel retinoic acid receptor agonists having potent antiproliferative activity in cervical cancer cells” (J Med Chem, 1996).

What was measured:
[1] = target: T1, Retinoic acid receptor gamma (Homo sapiens) (UniProt P13631); assay: Percent transcriptional activation relative to ATRA in CV-1 cells expressing Retinoic acid receptor RAR gamma; format: functional, cell-based
T1 sequence (whole entry): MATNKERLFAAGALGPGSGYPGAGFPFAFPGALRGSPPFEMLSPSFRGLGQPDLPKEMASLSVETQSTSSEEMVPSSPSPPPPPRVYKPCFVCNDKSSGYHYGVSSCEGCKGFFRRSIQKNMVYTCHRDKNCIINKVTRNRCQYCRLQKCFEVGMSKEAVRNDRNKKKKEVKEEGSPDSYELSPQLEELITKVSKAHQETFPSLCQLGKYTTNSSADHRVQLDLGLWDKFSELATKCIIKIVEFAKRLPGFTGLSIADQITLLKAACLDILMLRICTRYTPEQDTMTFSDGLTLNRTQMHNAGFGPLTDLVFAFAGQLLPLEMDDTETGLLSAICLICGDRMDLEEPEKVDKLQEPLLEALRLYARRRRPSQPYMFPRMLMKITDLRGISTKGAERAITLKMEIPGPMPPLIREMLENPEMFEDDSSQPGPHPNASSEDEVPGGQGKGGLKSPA
Method in brief: (§1)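 Cotransfection transactivation assay in CV-1 cells. Full dose-response curves ran from 10^-12 to 10^-5 M. Efficacy is expressed as percent of the ATRA response, with ATRA set at 100%. Values are mean ± SEM of at least three separate experiments, each with triplicate determinations.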

[2] = target: T2, Retinoic acid receptor alpha (Homo sapiens) (UniProt P10276); assay: Percent transcriptional activation relative to ATRA in CV-1 cells expressing Retinoic acid receptor RAR alpha; format: functional, cell-based; method in brief: as §1
T2 sequence (whole entry): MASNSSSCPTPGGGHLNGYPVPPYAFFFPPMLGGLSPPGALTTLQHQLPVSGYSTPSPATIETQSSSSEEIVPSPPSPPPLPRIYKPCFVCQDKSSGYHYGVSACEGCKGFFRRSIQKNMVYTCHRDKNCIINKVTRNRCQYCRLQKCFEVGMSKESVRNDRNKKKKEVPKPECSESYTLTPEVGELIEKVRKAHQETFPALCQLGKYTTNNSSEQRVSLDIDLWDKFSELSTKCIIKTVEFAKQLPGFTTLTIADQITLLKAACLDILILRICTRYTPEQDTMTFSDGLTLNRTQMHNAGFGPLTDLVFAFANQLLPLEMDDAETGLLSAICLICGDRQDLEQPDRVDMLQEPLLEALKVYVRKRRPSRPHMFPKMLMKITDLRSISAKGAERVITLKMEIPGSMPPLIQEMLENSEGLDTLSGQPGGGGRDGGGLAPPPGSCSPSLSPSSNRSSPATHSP

[3] = target: T3, Retinoic acid receptor RXR-beta (Homo sapiens) (UniProt P28702); assay: Percent transcriptional activation relative to ATRA in CV-1 cells expressing Retinoid X receptor RXR beta; format: functional, cell-based; method in brief: as §1
T3 sequence (whole entry): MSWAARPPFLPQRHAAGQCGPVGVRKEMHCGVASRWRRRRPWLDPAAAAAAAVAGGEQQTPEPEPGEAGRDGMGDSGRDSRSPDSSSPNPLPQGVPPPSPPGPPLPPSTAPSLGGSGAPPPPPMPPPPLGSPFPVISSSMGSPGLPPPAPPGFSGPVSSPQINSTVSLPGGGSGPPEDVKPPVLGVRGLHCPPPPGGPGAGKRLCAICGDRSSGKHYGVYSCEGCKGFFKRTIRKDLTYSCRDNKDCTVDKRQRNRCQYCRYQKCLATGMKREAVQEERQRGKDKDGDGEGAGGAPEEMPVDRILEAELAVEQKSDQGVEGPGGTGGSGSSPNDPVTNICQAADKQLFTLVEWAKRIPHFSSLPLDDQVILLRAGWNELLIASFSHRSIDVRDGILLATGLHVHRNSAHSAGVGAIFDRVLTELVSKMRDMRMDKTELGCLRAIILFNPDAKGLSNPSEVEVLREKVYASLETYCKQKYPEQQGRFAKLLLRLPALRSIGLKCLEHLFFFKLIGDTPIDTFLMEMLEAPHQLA

[4] = target: T4, Retinoic acid receptor RXR-alpha (Homo sapiens, UniProt P19793); assay: Inhibition of [3H]9-cis-RA binding to Retinoid X receptor RXR alpha
T4 sequence (P19793 whole entry): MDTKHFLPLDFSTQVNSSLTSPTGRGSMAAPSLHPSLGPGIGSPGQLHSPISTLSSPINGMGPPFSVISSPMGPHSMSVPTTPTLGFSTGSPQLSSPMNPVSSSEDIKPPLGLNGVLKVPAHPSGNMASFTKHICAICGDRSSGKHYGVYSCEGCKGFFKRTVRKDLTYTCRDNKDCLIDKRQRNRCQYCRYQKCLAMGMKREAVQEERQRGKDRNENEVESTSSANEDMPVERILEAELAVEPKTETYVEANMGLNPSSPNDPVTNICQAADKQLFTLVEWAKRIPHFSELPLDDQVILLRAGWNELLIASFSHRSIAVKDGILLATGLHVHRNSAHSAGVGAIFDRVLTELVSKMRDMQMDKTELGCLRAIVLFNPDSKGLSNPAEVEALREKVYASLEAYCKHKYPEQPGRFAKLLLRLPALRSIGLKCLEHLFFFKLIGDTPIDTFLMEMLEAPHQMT

[5] = target: T5, Retinoic acid receptor beta (Homo sapiens, UniProt P10826); assay: Transcriptional activation in CV-1 cells expressing Retinoic acid receptor RAR beta; format: functional, cell-based
T5 sequence (P10826 whole entry): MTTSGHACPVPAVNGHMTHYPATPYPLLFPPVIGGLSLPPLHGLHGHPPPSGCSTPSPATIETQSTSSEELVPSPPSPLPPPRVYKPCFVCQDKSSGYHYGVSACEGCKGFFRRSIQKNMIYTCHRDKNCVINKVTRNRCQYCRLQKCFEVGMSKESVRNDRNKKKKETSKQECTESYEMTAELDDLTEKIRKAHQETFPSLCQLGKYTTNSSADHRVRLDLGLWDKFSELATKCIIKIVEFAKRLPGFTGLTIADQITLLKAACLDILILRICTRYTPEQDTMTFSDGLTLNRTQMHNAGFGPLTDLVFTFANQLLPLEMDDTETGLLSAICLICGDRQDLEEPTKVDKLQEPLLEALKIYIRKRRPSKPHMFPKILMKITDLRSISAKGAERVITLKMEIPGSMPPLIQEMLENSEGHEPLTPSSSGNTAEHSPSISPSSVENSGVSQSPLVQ

[6] = target: T6, Retinoic acid receptor RXR-beta (Homo sapiens, UniProt P28702); assay: Inhibition of [3H]9-cis-RA binding to Retinoid X receptor RXR beta
T6 sequence (P28702 whole entry): T3 sequence (whole entry)

[7] = target: T7, Retinoic acid receptor RXR-gamma (Homo sapiens, UniProt P48443); assay: Inhibition of [3H]9-cis-RA binding to Retinoid X receptor RXR gamma
T7 sequence (P48443 whole entry): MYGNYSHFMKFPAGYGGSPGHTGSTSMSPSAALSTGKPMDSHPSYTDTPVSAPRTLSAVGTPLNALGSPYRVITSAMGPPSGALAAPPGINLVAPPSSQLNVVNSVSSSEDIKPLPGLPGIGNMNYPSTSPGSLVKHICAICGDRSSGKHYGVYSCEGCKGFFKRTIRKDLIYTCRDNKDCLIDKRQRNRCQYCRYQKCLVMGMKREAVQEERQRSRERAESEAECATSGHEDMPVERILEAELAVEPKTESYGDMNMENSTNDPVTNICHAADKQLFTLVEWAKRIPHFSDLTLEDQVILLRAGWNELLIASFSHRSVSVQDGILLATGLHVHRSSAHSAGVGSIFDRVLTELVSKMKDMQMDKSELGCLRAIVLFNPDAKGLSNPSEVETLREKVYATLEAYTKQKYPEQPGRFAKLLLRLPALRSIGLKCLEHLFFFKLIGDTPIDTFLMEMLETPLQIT

[8] = target: T6, Retinoic acid receptor RXR-beta; assay: Transcriptional activation in CV-1 cells expressing Retinoid X receptor RXR beta; format: functional, cell-based
[9] = target: T8, Retinoic acid receptor alpha (Homo sapiens, UniProt P10276); assay: Inhibition of [3H]ATRA binding to Retinoic acid receptor RAR alpha
T8 sequence (P10276 whole entry): T2 sequence (whole entry)

[10] = target: T7, Retinoic acid receptor RXR-gamma; assay: Transcriptional activation in CV-1 cells expressing Retinoid X receptor RXR gamma; format: functional, cell-based
[11] = target: T5, Retinoic acid receptor beta; assay: Inhibition of [3H]ATRA binding to Retinoic acid receptor RAR beta
[12] = target: T4, Retinoic acid receptor RXR-alpha; assay: Transcriptional activation in CV-1 cells expressing Retinoid X receptor RXR alpha; format: functional, cell-based
[13] = target: T8, Retinoic acid receptor alpha; assay: Transcriptional activation in CV-1 cells expressing Retinoic acid receptor RAR alpha; format: functional, cell-based
[14] = target: T4, Retinoic acid receptor RXR-alpha; assay: Transcriptional activation in CV-1 cells expressing Retinoid X receptor RXR alpha; Not active; format: functional, cell-based
[15] = target: T7, Retinoic acid receptor RXR-gamma; assay: Transcriptional activation in CV-1 cells expressing Retinoid X receptor RXR gamma; Not active; format: functional, cell-based

| SMILES | Efficacy [1] [%] | Efficacy [2] [%] | Efficacy [3] [%] | Ki [4] [nM] | EC50 [5] [nM] | Ki [6] [nM] | Ki [7] [nM] | EC50 [8] | Ki [9] [nM] | Ki [11] [nM] | further results |
| --- | --- | --- | --- | --- | --- | --- | --- | --- | --- | --- | --- |
| CC1=C(/C=C/C(C)=C/C=C/C(C)=C/C(=O)O)C(C)(C)CCC1 | 100 | 100 | 100 |  |  |  |  |  |  |  |  |
| CC1=C(/C=C/C(C)=C\C=C\C(C)=C\C(=O)O)C(C)(C)CCC1 | 93 | 81 | 128 |  |  |  |  |  |  |  |  |
| CC(/C=C/C=C(\C)c1cc(C(C)(C)C)cc(C(C)(C)C)c1)=C\C(=O)O (stereo in doubt; form 1) [listing 1 of 2 here] |  |  |  | 4.6 | 24 | 10.2 | 9.3 | 87 nM | 63.5 | 90 | EC50 [10]: 77 nM; EC50 [12]: 134 nM; EC50 [13]: 65 nM |
| CC(/C=C/C=C(\C)c1cc(C(C)(C)C)cc(C(C)(C)C)c1)=C\C(=O)O (stereo in doubt; form 1) [listing 2 of 2 here] | 58 | 39 | 27 |  |  |  |  |  |  |  |  |
| CC(/C=C/C=C(\C)c1cc(C(C)(C)C)cc(C(C)(C)C)c1)=C\C(=O)O (stereo in doubt; form 2) [listing 1 of 2 here] |  |  |  | 223 | 2.2 | 560 | 320 | Not Active | 1.1 | 0.7 | EC50 [14]: Not Active; EC50 [15]: Not Active |
| CC(/C=C/C=C(\C)c1cc(C(C)(C)C)cc(C(C)(C)C)c1)=C\C(=O)O (stereo in doubt; form 2) [listing 2 of 2 here] | 48 | 31 |  |  |  |  |  |  |  |  |  |
